Bioassay records deposited in PubChem BioAssay by Broad Institute.
dFosB act: activators of mouse delta FosB homodimer; P13346; 0.99% of 340,000 active; activation, % at 25 µM; purified delta FosB, TAMRA-CDK5 oligo fluorescence polarization; percent of positive-control signal above neutral wells; AID 493131;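 active means mean activation above about 17%, with every replicate also reaching it, limit read from the data, passing the limit was not always enough; inconclusive means only one of the two conditions met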
RAD54 branch: inhibitors of human RAD54 branch migration; Q92698; RAD54 Holliday junction branch migration, FAM/BHQ fluorescence; inhibition, % at 10.4 µM; 0.14% of 360,000 active; AID 602329;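 active means mean normalized replicate activity at least 40 and at least half of replicates scoring 40 or more; inconclusive means only one of the two criteria met; inactive means mean below 40 and under half of replicates reaching 40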;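 further: 0% = median of neutral control wells and 100% = median of positive control wells; inhibitors cause a drop in the FAM fluorescence signal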
S100A4 MyoIIA: inhibitors of human S100A4 binding to myosin IIA peptide; P26447; S100A4/TAMRA-MyoIIA peptide fluorescence polarization; inhibition, % at 10.7 µM; 0.14% of 360,000 active; AID 652163;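 active means mean inhibition of at least 70% across replicates, with every replicate also reaching that level; inconclusive means mean inhibition reaches 70% but some replicates fall short; inactive means mean inhibition below 70%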
Target sequence (P26447 whole entry, looked up): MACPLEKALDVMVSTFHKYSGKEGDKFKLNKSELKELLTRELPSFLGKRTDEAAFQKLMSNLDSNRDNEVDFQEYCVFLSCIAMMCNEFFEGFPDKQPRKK
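Material: S100A4 monomer protein / Buffer or medium: 50 mM HEPES pH 7.2, 10 mM CaCl2, 100 mM KCl / Times: 5 min incubation before reading / Benchmarks: neutral control DMSO, positive control TFP / Reagent: labelled myosin peptide probe, 5 nM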
MLL AF4-AF9 inh: inhibitors of human MLL-AF4/AF9 interaction; AlphaScreen, biotin-AF4 peptide binding to FLAG-AF9; inhibition, % at 10 µM; P42568; AID 651704; 0.47% of 350,000 active;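 active means every replicate reaching a set inhibition limit, whatever the replicate mean, cut at about 25% in these data; inconclusive means mean inhibition reaches that limit but some replicates miss it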;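 further: 0% = plate neutral control median and 100% = total signal loss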
RAD52 anneal inh: blocks human RAD52 DNA annealing; recombinant RAD52 DNA annealing, FRET fluorescence; 0.46% of 360,000 active; inhibition, % at 18.7 µM; P43351;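 active means every replicate showing at least 50% inhibition; inconclusive means mean inhibition at least 50% but not in every replicate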
Target sequence (P43351 whole entry, looked up): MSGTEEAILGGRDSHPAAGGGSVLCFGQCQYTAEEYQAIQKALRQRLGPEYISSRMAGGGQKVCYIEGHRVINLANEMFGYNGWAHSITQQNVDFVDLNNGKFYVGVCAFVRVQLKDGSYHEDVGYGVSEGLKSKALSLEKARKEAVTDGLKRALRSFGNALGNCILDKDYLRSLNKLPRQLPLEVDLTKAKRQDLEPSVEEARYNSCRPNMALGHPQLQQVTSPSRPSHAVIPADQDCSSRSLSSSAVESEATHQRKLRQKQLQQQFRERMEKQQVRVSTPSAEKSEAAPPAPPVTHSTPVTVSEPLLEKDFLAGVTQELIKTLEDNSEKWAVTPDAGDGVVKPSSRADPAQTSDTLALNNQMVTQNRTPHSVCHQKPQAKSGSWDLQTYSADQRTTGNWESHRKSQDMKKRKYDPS
Rad54 DNA ctr: counter-screen for Rad54 inhibitors: DNA binding compounds; shares compounds with RAD54 branch; Acridine orange-DNA displacement, fluorescence polarization, 20 min; AC50, µM (highest dose often 35 µM), for inactives: at the highest dose activity change, negative = DNA binding; 8% of 460 active;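 active means signal drop giving an AC50 within twice the top valid tested concentration of each sample, actives reach about 35 µM in these data; inactive means activity opposite to expected, plus the rest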;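 further: polarization loss reports compound binding to salmon sperm DNA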
Active calls of the source: *; i = inactive; ? = inconclusive; / = not tested or not shown. The list is not random: actives were taken first. Their share in the collection is about 1.5%.

SMILES | dFosB act | RAD54 branch | S100A4 MyoIIA | MLL AF4-AF9 inh | RAD52 anneal inh | Rad54 DNA ctr
O=C(CSc1nnc(NC(=O)c2cccc(F)c2)s1)NC1CC1 | 1 | -2 | -3 | -2 | -3 | /
Cc1ccnc(NC(=O)c2cccc(NC(=O)c3ccc(Cl)cc3)c2)c1 | -3 | 0 | -4 | -2 | 10 | /
CN1CCN(c2ncnc3c2[nH]c2ccc(F)cc23)CC1 | 4 | 76* | / | / | / | -3%
COc1cccc(-c2nc(N3CCN(Cc4ccccc4)CC3)c3ccccc3n2)c1O | -7 | 64* | -3 | 1 | -13 | -1%
O=c1c2ccccc2oc2cc(NCCCN3CCOCC3)ccc12 | ? | 66* | -3 | -5 | 29 | -16%
COc1ccc(S(=O)(=O)N2CCCCCC2)cc1 | -3 | 5 | / | / | / | /
COc1cccc2c(=O)n(CC(=O)Nc3ccc(F)cc3F)ccc12 | 2 | -6 | -5 | 3 | -82 | /
O=C(NC[C@H]1CC[C@@H]2[C@@H](CN2S(=O)(=O)c2ccccc2[N+](=O)[O-])O1)Nc1ccccc1 | / | / | -2 | 0 | -2 | /
CCCN(CCC)CCCNC(=O)c1cc2c(=O)[nH]c3ccccc3c2s1 | -41 | 51* | 1 | 1 | 10 | -14%
CCn1c(=O)c2cc(C(=O)NCCN(C)C)sc2c2ccccc21 | -16 | 53* | -1 | 0 | 26 | -10%
CC(=O)Nc1ccc2cc3ccc(NC(C)=O)cc3nc2c1 | -48 | 51* | -1 | -6 | -101 | 4%
CCCNC(=O)N[C@H]1C=C[C@H](CC(=O)NC2CCC2)O[C@H]1CO | / | -2 | 8 | 2 | 2 | /
COc1ccccc1CNC(=O)c1cccs1 | 2 | 63* | / | / | / | 11%
C[C@@H]1CN([C@H](C)CO)C(=O)c2cc(NC(=O)c3ccncc3)ccc2O[C@@H]1CN(C)Cc1ccc(C(F)(F)F)cc1 | / | -2 | 33 | 2 | -5 | /
C[C@@H]1CN([C@H](C)CO)C(=O)c2cccc(NC(=O)Nc3ccccc3)c2O[C@H]1CN(C)Cc1ccc2c(c1)OCO2 | / | -8 | -1 | -8 | 10 | /
Cc1sc2nc(SCC(=O)Nc3cccc(S(N)(=O)=O)c3)[nH]c(=O)c2c1C | 3 | -2 | -6 | 0 | -100 | /
O=S(=O)(c1ccc(F)cc1)N1CCCCN2[C@H](CO)[C@H](c3ccc(C4=CCCCC4)cc3)[C@@H]2C1 | / | -5 | 3 | 3 | -6 | /
COC(=O)CN1C(=O)[C@@H]2[C@H](C1=O)[C@@H]1CC(C(=O)OC)=C[C@@H](C(=O)OC)[C@@H]3C1=C(C(=O)[C@]3(C)NC(=O)c1ccccc1)[C@@H]2C | 9 | -5 | 0 | -8 | -16 | /
Cc1cc(C)cc(NC(=O)COC(=O)c2ccc3c(c2)OCCO3)c1 | 0 | 2 | -4 | -3 | -16 | /
C[C@@H]1CCCCO[C@@H](CN(C)C(=O)C2CCCCC2)[C@@H](C)CN([C@H](C)CO)C(=O)c2cc(NS(C)(=O)=O)ccc2O1 | / | -3 | -10 | -2 | 5 | /
O=C(NOC(=O)c1cc(Br)ccc1Cl)c1cccs1 | -7 | 0 | / | / | / | /
CCOC(=O)c1cnc2c(CC)cccc2c1NCCCN1CCOCC1 | 5 | ? | 6 | 0 | 32 | 10%
O=C(Nc1cccc(Br)c1)c1cc(S(=O)(=O)N2CCOCC2)cs1 | 3 | 52* | 3 | 1 | -2 | 5%
Cc1ccc(OCC(=O)Nc2cccc(-c3nnc(-c4ccccc4)o3)c2)c(C)c1 | -9 | ? | / | / | / | 7%
CCCCN(CC)CCNC(=O)c1cc2c(=O)[nH]c3ccccc3c2s1 | -16 | 47 | -4 | 3 | -11 | /
SMILES | dFosB act | RAD54 branch | S100A4 MyoIIA | MLL AF4-AF9 inh | RAD52 anneal inh | Rad54 DNA ctr
Cc1ccc(/C=C2\SC(=S)N(CCCC(=O)Nc3cc(C)on3)C2=O)cc1 | 9 | 6 | -4 | -1 | -5 | /
C[C@H]1CN([C@@H](C)CO)C(=O)Cc2cc(NC(=O)Nc3ccc(F)cc3)ccc2O[C@H]1CN(C)Cc1ccc(C(=O)Nc2ccccc2N)cc1 | / | / | 0 | -1 | -14 | /
COc1ccc(Cl)cc1/C=C/c1ccc2cccc(O)c2n1 | -6 | / | -9 | -5 | -15 | /
CC1CCN(CCCNC(=O)c2cc3c(=O)n(C)c4ccccc4c3n2C)CC1 | -32 | 59* | -2 | 1 | 27 | -17%
Cn1cccc1CNC(=S)Nc1ccccc1Cl | 1 | / | 3 | 5 | -2 | /
CCC(=O)N(C)C[C@@H]1Oc2cc(-c3ccc(C)cc3)ccc2S(=O)(=O)N([C@@H](C)CO)C[C@@H]1C | / | -3 | 4 | 0 | 3 | /
CCn1cnc2cc(NCc3ccc(N(C)C)cc3)ccc21 | 0 | 10 | -11 | 19 | 3 | /
CCO[C@H]1OC(C(=O)N2CCCCCCC2)=C[C@@H](C2CC2)[C@@H]1CCCO | / | -14 | 9 | -1 | 11 | /
Cc1ccc(S(=O)(=O)Nc2ccc3c(c2)C(=O)N([C@H](C)CO)C[C@@H](C)[C@@H](CN(C)S(=O)(=O)c2cccs2)O3)cc1 | / | 18 | -2 | 0 | -11 | /
COc1cc(C(CCN2CCCC2)c2c(OC)cc(OC)c3c(-c4ccccc4)cc(=O)oc23)cc(OC)c1OC (stereo unspecified) | 5 | 5 | 1 | 22 | 30 | /
O=C(Nc1cccc([N+](=O)[O-])c1)c1cc(S(=O)(=O)N2CCOCC2)cs1 | -14 | 57* | 0 | 1 | -2 | -9%
O=S(=O)(c1ccc(F)cc1)N1CCCCN2[C@H](C1)[C@H](c1ccc(-c3ccccc3F)cc1)[C@@H]2CO | / | 4 | -6 | -4 | 13 | /
Cn1cc(SCC(=O)NC2CCCCC2)c2ccccc21 | -7 | 7 | 0 | -1 | -8 | /
O=C(c1cnccn1)N1CC(=O)N2[C@H](CO)[C@@H](c3ccc(-c4cccc(F)c4)cc3)[C@@H]2C1 | / | / | -1 | 2 | -4 | /
CN1CCCC1CCNc1ccc2c(=O)c3ccccc3oc2c1 (stereo unspecified) | 7 | 92* | 0 | -12 | 44 | -13%
Cc1ccc(S(=O)(=O)Nc2cccc3c2O[C@@H](CN(C)C)[C@H](C)CN([C@@H](C)CO)C3=O)cc1 | / | -10 | 9 | 1 | 12 | /
CCN(CC)CCNC(=O)c1cc2cc3ccc(OC)cc3nc2o1 | -20 | 50* | -3 | 2 | 19 | -24%
O=C(Nc1ccccc1)c1cc(S(=O)(=O)N2CCOCC2)cs1 | -6 | ? | / | / | / | -3%
CSc1nnc2c3cc(F)ccc3n(Cc3ccccc3)c2n1 | -1 | -1 | / | / | / | /
CCN(CC)CCSc1nnc2c3cc(C)ccc3n(Cc3ccccc3)c2n1 | / | ? | -8 | 6 | 35 | 2%
O=C(Nc1ccccc1)N[C@H]1CC[C@@H](CCNS(=O)(=O)c2ccccc2F)O[C@@H]1CO | / | -10 | 12 | -1 | -8 | /
C[C@H](CO)N1C[C@H](C)[C@H](CN(C)C(=O)Nc2ccc(F)cc2)Oc2c(NC(=O)C3CCCCC3)cccc2C1=O | / | 0 | 10 | -2 | 21 | /
CC1=C(C(N)=O)C(c2ccccn2)n2nc(SCc3ccccc3Cl)nc2N1 (stereo unspecified) | 3 | -6 | / | / | / | /
Cn1c(C(=O)NCCN2CCCCCC2)cc2c(=O)n(C)c3ccccc3c21 | -22 | 56* | 0 | -1 | 38 | -6%
